The results in this text go back to ChEMBL document CHEMBL1142242, “Indanylacetic acid derivatives carrying 4-thiazolyl-phenoxy tail groups, a new class of potent PPAR alpha/gamma/delta pan agonists: synthesis, structure-activity relationship, and in vivo efficacy” (J Med Chem, 2007).

For series [1], the target named is T1, Peroxisome proliferator-activated receptor gamma (Mus musculus, UniProt P37238).
T1 sequence (P37238 whole entry): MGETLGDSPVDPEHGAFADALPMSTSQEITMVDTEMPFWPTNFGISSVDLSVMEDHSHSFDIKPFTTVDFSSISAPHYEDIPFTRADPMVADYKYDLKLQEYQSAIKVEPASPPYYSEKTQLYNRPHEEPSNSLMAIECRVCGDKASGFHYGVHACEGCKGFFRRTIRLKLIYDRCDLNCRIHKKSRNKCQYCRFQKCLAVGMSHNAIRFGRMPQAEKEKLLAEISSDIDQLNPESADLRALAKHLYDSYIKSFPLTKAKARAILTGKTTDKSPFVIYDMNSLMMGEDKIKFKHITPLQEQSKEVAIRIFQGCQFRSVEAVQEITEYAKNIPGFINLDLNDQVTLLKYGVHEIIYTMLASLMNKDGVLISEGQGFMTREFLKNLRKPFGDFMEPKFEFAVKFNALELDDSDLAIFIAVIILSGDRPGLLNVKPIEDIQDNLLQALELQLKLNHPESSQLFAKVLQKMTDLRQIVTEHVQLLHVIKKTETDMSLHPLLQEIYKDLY
Put plainly: Agonist activity at PPAR gamma in mouse 3T3L1 cells assessed as increase in insulin receptor by IRBA. It is filed as functional, cell-based, 3T3-L1.

For series [2], the target named is T2, Peroxisome proliferator-activated receptor alpha (Homo sapiens, UniProt Q07869).
T2 sequence (Q07869 whole entry): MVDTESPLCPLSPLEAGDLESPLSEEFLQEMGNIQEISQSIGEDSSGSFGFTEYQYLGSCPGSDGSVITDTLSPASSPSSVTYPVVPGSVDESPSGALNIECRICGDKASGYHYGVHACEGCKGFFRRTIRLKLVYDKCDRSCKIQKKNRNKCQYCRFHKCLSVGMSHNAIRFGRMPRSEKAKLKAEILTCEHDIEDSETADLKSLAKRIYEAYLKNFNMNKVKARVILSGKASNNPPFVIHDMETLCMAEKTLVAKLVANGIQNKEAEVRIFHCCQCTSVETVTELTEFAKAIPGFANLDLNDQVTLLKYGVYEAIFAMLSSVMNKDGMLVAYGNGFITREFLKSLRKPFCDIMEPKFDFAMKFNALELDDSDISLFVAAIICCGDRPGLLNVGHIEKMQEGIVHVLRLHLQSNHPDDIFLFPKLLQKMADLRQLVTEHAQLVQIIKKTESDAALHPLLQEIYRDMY
As to the kind of experiment: Agonist activity at human PPAR alpha by FRET assay. It is filed as functional. The procedure, abridged:
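Human PPARα ligand binding domain (GST-tagged) association with biotin-labeled co-activator CBP; Eu-labeled anti-GST antibody and streptavidin-APC; incubated 2 h at rt in buffer with or without compound; fluorescence read at 615 or 655 nm emission, 340 nm excitation.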

The nature of series [3]: Aqueous solubility of the compound. Format: physicochemical.
In series [4] the target is T3, Peroxisome proliferator-activated receptor delta (Homo sapiens, UniProt Q03181).
T3 sequence (Q03181 whole entry): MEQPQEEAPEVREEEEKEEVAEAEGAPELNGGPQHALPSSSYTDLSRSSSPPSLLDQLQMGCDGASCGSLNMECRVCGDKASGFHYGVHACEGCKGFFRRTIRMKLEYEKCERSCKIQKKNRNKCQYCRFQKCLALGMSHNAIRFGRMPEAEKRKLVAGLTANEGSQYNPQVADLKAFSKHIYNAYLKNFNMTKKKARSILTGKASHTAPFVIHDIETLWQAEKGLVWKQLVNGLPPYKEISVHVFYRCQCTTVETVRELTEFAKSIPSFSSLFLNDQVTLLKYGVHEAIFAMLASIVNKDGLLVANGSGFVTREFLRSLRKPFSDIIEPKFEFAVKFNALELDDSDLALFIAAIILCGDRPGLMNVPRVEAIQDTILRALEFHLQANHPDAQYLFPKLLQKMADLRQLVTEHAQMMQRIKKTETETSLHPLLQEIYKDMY
Put plainly: Agonist activity at human PPAR delta by FRET assay. Format: functional.

For series [5], the target named is T4, Peroxisome proliferator-activated receptor alpha (Homo sapiens) (UniProt Q07869).
T4 sequence (whole entry): T2 sequence (Q07869 whole entry)
Put plainly: (§1) Agonist activity at human PPAR alpha expressed in CV1 cells by GAL4 transactivation assay. Format: functional, cell-based. The settings on record: CV-1. The procedure, abridged:
(§2)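 CV-1 cells plated, grown overnight at 37 °C in 5% CO₂, then transfected with GAL4-fused human PPARα ligand binding domain, pFR-LUC and pRL-SV40 reporter DNAs by lipofection. After a further overnight incubation, cells were exposed to compound or vehicle overnight. Activity was read as dual-luciferase reporter signal.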

The target of series [6] is T2, Peroxisome proliferator-activated receptor alpha. The description is as §1. It is filed as functional, cell-based, CV-1. An outline of the steps:
as §2

The target in another series is Cytochrome P450 3A4 (Homo sapiens, UniProt P08684). As to the kind of experiment: Inhibition of CYP3A4. Format: ADME. An outline of the steps: (§3)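 Enzyme assays per CYP isoform (1A2, 2C8, 2D6, 3A4), with turnover of an appropriate fluorescent substrate as read-out; IC₅₀ reported.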
Series [7] can be described thus: Aqueous solubility at pH 6.8. It is filed as physicochemical.
Another series concerns the target Estrogen receptor (Mus musculus, UniProt O08537+P19785). As to the kind of experiment: Displacement of [3H]O-estradiol from ER in Swiss mouse uteri. It is filed as protein assay. In general terms: In a radioligand displacement assay an active substance lowers the binding of a labelled ligand.
Series [8] concerns the target Peroxisome proliferator-activated receptor alpha (Mus musculus, UniProt P23204). As to the kind of experiment: (§4) Agonist activity at mouse PPAR alpha. It is filed as functional.
Series [9] concerns the target T5, Peroxisome proliferator-activated receptor alpha (Mus musculus) (UniProt P23204).
T5 sequence (whole entry): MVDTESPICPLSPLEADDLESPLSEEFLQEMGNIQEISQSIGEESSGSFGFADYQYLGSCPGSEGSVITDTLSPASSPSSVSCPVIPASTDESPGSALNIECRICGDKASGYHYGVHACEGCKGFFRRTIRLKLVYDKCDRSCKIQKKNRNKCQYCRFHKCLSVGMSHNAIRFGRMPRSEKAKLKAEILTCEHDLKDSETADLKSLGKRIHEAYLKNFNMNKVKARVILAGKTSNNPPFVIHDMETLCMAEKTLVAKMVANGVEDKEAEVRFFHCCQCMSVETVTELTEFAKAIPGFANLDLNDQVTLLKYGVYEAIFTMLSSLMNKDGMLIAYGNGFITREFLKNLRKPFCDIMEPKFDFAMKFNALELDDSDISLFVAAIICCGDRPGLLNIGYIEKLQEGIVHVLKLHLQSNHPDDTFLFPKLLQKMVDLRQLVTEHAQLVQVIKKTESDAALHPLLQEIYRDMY
Described as §4. It is filed as functional.

In another series the target is Cytochrome P450 2C9 (Homo sapiens, UniProt P11712). As to the kind of experiment: Inhibition of CYP2C9. Format: ADME.
Series [10] in a line: Cmax in mouse at 10 mg/kg, po. Format: ADME, organism-based. Further details: dose 10 mg/kg, route oral. The conditions noted are these: in vivo. The procedure, abridged: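 Mice dosed orally in 0.5% methylcellulose vehicle; plasma Cmax reported.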
Another series deals with Progesterone receptor (Homo sapiens, UniProt P06401). As to the kind of experiment: Displacement of [3H]progesterone from progesterone receptor in T47D cells. It is filed as cell-based. The procedure, abridged:
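Cytosol from T47D cells incubated overnight at 4 °C with ³H-progesterone at 10 nM final, with or without compound. DMSO defined total binding and 1 µM unlabelled progesterone defined nonspecific binding. Bound and free ligand were separated on a spin plate, and the flow-through was counted by scintillation.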

The next series has as its target Androgen receptor (Homo sapiens, UniProt P10275). Put plainly: Displacement of [3H]dihydrotestosterone from human recombinant androgen receptor expressed in SF9 baculovirus cells.
For a further series, the target named is Cytochrome P450 2C8 (Homo sapiens, UniProt P10632). Put plainly: Inhibition of CYP2C8. It is filed as ADME. The procedure, abridged:
as §3

The target of the next series is Cytochrome P450 1A2 (Homo sapiens, UniProt P05177). As to the kind of experiment: Inhibition of CYP1A2. It is filed as ADME. The procedure, abridged:
as §3

For series [11], the target named is PPAR gamma (Homo sapiens). Put plainly: Agonist activity at human PPAR gamma expressed in human preadipocytes assessed as increase in insulin receptor by IRBA.
The next series concerns the target Glucocorticoid receptor (Homo sapiens, UniProt P04150). Put plainly: Displacement of [H]dexamethaxone from glucocorticoid receptor in HUH cells. It is filed as cell-based.
Series [12] has as its target T3, Peroxisome proliferator-activated receptor delta. Put plainly: Agonist activity at human PPAR delta expressed in CV1 cells by GAL4 transactivation assay.
Series [13] addresses Peroxisome proliferator-activated receptor delta (Mus musculus, UniProt P35396). As to the kind of experiment: Agonist activity at mouse PPAR delta.
Another series concerns the target Cytochrome P450 2D6 (Homo sapiens, UniProt P10635). Put plainly: Inhibition of CYP2D6. It is filed as ADME. The procedure, abridged: as §3

Chain of Androgen receptor (P10275 whole entry): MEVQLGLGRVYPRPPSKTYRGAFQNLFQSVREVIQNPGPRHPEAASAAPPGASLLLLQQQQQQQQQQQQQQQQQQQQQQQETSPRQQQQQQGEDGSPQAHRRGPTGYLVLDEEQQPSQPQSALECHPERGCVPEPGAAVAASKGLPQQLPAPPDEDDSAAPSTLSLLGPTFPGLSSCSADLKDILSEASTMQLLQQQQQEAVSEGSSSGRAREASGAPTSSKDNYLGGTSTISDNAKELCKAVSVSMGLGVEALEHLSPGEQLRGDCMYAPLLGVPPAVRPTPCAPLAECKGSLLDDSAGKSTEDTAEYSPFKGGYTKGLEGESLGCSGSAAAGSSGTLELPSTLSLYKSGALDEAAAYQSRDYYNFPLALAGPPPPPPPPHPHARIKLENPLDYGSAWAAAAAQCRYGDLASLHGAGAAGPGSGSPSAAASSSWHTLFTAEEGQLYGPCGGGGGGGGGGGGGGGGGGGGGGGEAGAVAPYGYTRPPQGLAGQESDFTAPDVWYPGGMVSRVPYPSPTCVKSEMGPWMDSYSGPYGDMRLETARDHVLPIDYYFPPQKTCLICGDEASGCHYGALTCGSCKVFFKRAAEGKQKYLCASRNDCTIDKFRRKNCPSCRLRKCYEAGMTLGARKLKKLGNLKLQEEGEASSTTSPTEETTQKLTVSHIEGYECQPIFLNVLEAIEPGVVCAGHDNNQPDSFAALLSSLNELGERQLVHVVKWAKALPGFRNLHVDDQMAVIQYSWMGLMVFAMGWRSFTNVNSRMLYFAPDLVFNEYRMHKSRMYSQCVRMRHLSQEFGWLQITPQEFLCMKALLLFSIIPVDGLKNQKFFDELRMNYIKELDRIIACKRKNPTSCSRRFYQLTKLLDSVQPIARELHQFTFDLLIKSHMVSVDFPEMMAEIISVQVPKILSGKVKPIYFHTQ
Chain of Cytochrome P450 2C8 (P10632 whole entry): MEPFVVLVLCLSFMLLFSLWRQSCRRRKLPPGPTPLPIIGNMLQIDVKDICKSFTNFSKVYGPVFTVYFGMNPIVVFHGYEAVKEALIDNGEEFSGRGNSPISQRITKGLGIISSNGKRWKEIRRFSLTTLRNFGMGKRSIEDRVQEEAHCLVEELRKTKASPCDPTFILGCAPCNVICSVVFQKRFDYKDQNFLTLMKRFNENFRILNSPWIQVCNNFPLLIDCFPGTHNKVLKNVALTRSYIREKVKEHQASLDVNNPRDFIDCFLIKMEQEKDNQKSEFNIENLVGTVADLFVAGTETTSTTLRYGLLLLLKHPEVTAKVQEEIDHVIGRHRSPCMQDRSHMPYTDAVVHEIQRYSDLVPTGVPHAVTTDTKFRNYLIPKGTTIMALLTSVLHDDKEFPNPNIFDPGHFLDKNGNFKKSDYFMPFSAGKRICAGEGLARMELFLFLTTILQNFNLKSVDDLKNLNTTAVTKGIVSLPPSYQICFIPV
Chain of Peroxisome proliferator-activated receptor delta (Mus musculus, UniProt P35396) (P35396 whole entry): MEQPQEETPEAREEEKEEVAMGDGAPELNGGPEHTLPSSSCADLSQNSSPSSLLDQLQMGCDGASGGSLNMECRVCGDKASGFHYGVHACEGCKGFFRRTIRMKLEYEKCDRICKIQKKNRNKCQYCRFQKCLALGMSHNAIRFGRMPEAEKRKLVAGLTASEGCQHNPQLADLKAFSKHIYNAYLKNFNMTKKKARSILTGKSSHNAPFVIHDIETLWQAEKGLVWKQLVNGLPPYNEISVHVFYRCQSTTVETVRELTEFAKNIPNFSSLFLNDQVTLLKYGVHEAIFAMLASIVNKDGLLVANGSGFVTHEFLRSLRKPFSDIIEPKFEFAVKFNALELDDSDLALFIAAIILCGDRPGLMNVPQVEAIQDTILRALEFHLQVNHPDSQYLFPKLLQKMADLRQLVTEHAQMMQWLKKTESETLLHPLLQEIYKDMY
Chain of Progesterone receptor (P06401 whole entry): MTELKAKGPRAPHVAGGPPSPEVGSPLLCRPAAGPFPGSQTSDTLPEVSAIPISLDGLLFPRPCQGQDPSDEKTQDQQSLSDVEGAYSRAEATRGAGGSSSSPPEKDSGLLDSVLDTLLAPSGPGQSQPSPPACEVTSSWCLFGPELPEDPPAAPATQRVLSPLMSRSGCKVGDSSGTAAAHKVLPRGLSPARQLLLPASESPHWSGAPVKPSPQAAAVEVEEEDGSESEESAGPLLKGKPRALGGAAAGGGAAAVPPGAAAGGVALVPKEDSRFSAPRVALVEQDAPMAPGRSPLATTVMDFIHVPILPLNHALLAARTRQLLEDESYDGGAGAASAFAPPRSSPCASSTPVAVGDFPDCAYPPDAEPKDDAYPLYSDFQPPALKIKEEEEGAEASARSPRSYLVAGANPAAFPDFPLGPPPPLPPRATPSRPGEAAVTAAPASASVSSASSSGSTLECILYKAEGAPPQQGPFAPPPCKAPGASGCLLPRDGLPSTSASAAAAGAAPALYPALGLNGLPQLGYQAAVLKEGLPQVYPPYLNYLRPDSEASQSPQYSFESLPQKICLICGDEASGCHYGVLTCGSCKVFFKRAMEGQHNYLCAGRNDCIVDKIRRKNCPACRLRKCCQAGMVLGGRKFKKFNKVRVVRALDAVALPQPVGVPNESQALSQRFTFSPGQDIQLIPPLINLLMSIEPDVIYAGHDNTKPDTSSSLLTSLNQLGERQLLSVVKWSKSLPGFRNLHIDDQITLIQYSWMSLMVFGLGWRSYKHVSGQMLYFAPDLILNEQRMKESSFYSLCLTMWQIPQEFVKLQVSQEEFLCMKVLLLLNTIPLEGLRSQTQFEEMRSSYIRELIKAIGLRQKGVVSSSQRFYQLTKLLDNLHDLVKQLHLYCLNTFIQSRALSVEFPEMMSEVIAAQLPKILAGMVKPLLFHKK
Chain of Cytochrome P450 2C9 (P11712 whole entry): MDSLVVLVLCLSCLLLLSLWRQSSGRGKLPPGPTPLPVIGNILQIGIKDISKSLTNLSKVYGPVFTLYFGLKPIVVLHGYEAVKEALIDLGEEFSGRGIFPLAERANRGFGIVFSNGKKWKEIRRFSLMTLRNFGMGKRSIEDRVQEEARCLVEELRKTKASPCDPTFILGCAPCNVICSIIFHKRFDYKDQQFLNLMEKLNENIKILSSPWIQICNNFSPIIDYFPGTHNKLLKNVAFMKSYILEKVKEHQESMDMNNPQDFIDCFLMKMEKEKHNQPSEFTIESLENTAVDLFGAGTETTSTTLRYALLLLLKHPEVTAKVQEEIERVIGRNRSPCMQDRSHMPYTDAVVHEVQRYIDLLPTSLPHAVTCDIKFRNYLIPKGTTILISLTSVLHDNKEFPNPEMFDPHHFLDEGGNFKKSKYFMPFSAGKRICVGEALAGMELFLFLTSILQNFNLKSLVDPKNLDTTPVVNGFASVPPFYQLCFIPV
Chain of Cytochrome P450 2D6 (P10635 whole entry): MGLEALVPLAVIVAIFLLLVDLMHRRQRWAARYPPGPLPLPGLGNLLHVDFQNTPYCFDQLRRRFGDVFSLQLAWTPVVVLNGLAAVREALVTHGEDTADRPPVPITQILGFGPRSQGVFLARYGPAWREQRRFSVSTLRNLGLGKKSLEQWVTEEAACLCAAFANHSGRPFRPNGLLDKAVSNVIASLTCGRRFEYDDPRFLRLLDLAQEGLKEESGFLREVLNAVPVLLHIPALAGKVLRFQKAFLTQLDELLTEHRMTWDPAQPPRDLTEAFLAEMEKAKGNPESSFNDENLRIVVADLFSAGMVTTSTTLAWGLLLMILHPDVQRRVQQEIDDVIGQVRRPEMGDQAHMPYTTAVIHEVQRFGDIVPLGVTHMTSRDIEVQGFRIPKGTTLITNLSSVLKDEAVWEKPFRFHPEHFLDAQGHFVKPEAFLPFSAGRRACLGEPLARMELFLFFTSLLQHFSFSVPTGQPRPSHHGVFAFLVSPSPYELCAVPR
Chain of Cytochrome P450 1A2 (P05177 whole entry): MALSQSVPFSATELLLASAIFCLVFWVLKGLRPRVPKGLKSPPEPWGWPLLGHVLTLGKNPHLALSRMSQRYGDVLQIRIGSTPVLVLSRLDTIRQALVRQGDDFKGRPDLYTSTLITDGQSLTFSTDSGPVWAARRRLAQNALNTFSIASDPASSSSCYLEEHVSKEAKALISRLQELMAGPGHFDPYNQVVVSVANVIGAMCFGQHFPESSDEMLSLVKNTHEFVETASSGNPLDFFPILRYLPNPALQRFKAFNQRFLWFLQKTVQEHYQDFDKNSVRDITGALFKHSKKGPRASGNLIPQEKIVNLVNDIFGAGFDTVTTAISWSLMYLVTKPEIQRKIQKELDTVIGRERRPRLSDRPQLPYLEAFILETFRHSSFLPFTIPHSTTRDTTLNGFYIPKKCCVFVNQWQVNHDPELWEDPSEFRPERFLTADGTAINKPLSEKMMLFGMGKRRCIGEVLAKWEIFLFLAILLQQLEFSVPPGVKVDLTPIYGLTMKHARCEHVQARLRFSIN
Chain of Cytochrome P450 3A4 (P08684 whole entry, canonical isoform): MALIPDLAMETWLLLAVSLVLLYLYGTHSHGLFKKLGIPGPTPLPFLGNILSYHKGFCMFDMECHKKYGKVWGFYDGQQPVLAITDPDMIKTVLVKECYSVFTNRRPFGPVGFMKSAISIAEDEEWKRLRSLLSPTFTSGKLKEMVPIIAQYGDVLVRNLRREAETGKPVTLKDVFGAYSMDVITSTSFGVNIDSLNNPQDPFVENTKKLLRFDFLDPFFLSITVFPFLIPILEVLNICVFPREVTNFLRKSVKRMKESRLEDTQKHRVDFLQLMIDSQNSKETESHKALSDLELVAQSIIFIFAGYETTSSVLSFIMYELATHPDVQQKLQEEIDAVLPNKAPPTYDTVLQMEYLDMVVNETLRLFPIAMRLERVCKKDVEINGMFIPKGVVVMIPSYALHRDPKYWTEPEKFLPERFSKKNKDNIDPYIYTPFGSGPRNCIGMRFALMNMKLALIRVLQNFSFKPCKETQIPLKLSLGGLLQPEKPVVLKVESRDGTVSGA

Consider `CCCc1c(OCCCOc2ccc3c(c2)CC[C@H]3CC(=O)O)ccc2c(C(F)(F)F)noc12`, for which the EC50 in [1] amounted to 42 nM; in series [2] it was 192 nM; in series [4] it was 6 nM. Besides, the solubility in series [3] is under 1 µM.

Take `CCCc1cc(-c2nc3c(s2)CCCC3)ccc1OCCCOc1ccc2c(c1)CC[C@H]2CC(=O)O`: the values for the Activity in series [5] and in series [9] were 100% and 79%, respectively. The EC50 in series [6] was 5 nM; in [1], 12 nM; on Estrogen receptor, over 10000 nM; in series [8], 7700 nM; in series [2], 43 nM; at Progesterone receptor it was over 10000 nM. In addition, the EC50 in series [4] is 1.9 nM; at Androgen receptor, over 10000 nM; in series [11] it was 81 nM; on Glucocorticoid receptor, over 10000 nM; in [12], 2.6 nM; in series [13], 8.6 nM. Moreover, the IC50 at Cytochrome P450 3A4, against Cytochrome P450 2C9, against Cytochrome P450 2C8, against Cytochrome P450 1A2 and on Cytochrome P450 2D6 was over 10000 nM each time. Also, the solubility in series [7] is under 5 µM. The same compound registered a maximum concentration (Cmax) in series [10] of 5.1 µM.

The term EC50 denotes the concentration at which the effect is half-maximal. By solubility is commonly meant the dissolved amount per volume that the medium holds. In general, IC50 refers to the concentration needed to halve the response being measured. As usually defined, the Cmax is the maximum level reached in the sampled fluid or tissue.
